Screens from PubChem.
GAA850 FXN act – increases GAA850 frataxin promoter reporter activity; HEK293 lucGAA850 FXN promoter luciferase reporter, 24 h; percent of 10 µM SAHA response; hit rate 0.56% among 360,000; activation, % at 6 µM; AID 540364;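 active means activation above the average of all compounds screened plus 3 SD, cutoff fixed separately per campaign, cut at about 7.5% in these data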;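 further: 0% = DMSO wells and 100% = 10 µM SAHA wells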
V-ATPase pHluor – regulators of yeast V-ATPase proton transport | S. cerevisiae, pHLuorin cytosolic pH fluorescence | response, % at 10 µM | hit rate 0.37% among 350,000; in the data active means response mostly above about 7.3%, no sharp cut-off; inactive means mostly below about 5.4%; further: actives read high
NR2E3 ag-1 – activates human photoreceptor nuclear receptor NR2E3; hit rate 0.12% among 320,000; inhibition of corepressor binding, % at 4.78 µM; GST-NR2E3/biotin-RetCOR TR-FRET, 1536-well; AID 2300; Q9Y5X4;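 active means percent inhibition above the cutoff of mean plus 3 SD of all tested compounds, set per screening campaign, cut at about 20% in these data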;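 further: 0% = DMSO wells and 100% = biotin wells as full block of FRET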
Target sequence (Q9Y5X4 whole entry, looked up): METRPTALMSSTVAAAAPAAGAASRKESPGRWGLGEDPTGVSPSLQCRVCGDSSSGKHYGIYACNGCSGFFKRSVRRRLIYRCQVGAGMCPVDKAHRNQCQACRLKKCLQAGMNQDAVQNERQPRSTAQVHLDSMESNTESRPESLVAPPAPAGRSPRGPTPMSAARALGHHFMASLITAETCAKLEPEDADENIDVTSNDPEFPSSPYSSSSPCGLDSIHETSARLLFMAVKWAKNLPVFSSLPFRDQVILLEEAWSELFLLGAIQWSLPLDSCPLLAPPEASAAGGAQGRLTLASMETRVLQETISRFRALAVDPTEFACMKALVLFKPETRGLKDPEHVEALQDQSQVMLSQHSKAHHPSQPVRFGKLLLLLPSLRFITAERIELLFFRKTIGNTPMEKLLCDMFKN
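Assay system: NR2E3–RetCOR corepressor complex. Quantity: 1.35 nM GST-NR2E3. Buffer or medium: pH 7.5 Tris-based buffer. Reagent: biotinylated RetCOR corepressor at 7 nM final. Schedule: 5 h at 4 °C. Detection: TR-FRET, emission read at 617 and 671 nm. Replicates: one well per compound, singlicate testing.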
Env fusion inh – inhibitors of HIV Env-mediated cell fusion; HeLa-JRFL Env/CEM21 cell fusion, luciferase; inhibition, % at 12.3 µM; hit rate 1.1% among 360,000;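 active means mean replicate inhibition score of at least 50 and every replicate individually at or above 50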;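 further: 0% = plate neutral controls and 100% = maraviroc near 300 nM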
NR2E3 ag-2 – activates human NR2E3 receptor; hit rate 0.35% among 360,000; Q9Y5X4; CHO-S Gal4-NCOR/VP16-NR2E3 two-hybrid, luciferase; inhibition of corepressor binding, % at 3.98 µM; AID 602229;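 active means inhibition above the mean of all tested compounds plus 3 SD, cut at about 70% in these data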;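 further: 0% = DMSO with NR2E3 transfected cells and 100% = cells lacking NR2E3 construct; higher means lower luciferase signal from less NR2E3 corepressor binding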
GalR3 antag – antagonists of human GalR3. HEK293 GalR3-CNG cAMP membrane potential fluorescence; galR3 body fused to GalR1 C-terminus. inhibition, % at 3 µM. hit rate 0.44% among 360,000;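 active means inhibition above the screen-wide average plus 3 SD, cut at about 13% in these data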;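 further: forskolin and galanin both at EC90 stimulate the cells; cAMP rise reported by CNG channel membrane potential dye signal; 0% = forskolin plus galanin with DMSO and 100% = forskolin alone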
GalR3 antag conf – confirmation of human galanin receptor 3 antagonists. inhibition, % at 3 µM. hit rate 59% among 1,600. shares compounds with GalR3 antag. HEK293 GalR3 CNG cAMP biosensor, membrane potential fluorescence; galR3 fused to GalR1 carboxy tail; challenged with forskolin and galanin at EC90;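 active means inhibition above the primary screen's cutoff, the mean inhibition of all screened compounds plus 3 SD, cut at about 13% in these data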;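 further: 0% = forskolin plus galanin and 100% = forskolin alone with DMSO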
CNG parental – acts as nonspecific agonist in parental HEK-CNG cells | shares compounds with GalR3 antag | HEK293-CNG parental cells, cAMP membrane potential fluorescence; normalised: DMSO wells 0%, forskolin wells 100% | activation, % at 3 µM | hit rate 10% among 1,600; in the data active means activation above about 1.3%
Numbers without * were called inactive; . = no result shown; [ ] = remark or other dose. Rows were chosen to be rich in hits. Some 2.2% of all compounds tested hit in one or more screens of this group.

SMILES	GAA850 FXN act	V-ATPase pHluor	NR2E3 ag-1	Env fusion inh	NR2E3 ag-2	GalR3 antag	GalR3 antag conf	CNG parental
COc1cc2c(cc1OC)CN(C(=O)c1ccc(OC)c([N+](=O)[O-])c1)CC2	0	5	-1	4	-20	-4	.	.
O=C(CCN1CCCCC1)N[C@@H]1CC[C@H](CCNC(=O)c2cc(Cl)cc(Cl)c2)O[C@H]1CO	.	.	.	-25[16.7 µM]	.	.	.	.
C[C@@H]1CN([C@@H](C)CO)C(=O)c2cc(NC(=O)Cc3ccccc3)ccc2O[C@@H](C)CCCCO[C@@H]1CN(C)S(=O)(=O)c1ccc(F)cc1	.	.	.	17[16.7 µM]	.	.	.	.
O=C(NN=C(c1ccccc1)c1ccccn1)c1ccccc1	2	8	.	53	16	13*	39*	1
CCCS(=O)(=O)NC(=O)C1(C)CCCN(C(=O)COc2ccc(Cl)cc2Cl)C1 (stereo not given)	-1	.	.	2	-3	-5	.	.
COC(=O)COc1cccc(NC(=O)c2cccc(C)c2)c1	3	-2	4	-18	-1	20*	57*	0
CSc1cccc(NC(=O)c2ccc(CN3CCc4ccccc4C3)cc2)c1	2	0	-2	28	-3	47*	104*	0
C[C@H](CO)N1C[C@H](C)[C@@H](CN(C)C(=O)C2CCC2)Oc2cc(-c3cncnc3)ccc2S1(=O)=O	.	.	.	4[16.7 µM]	.	.	.	.
C[C@@H]1CC=C[C@H]2[C@H]1C(=O)N(Cc1ccccc1)[C@H]2c1ccc2ccccc2c1	-1	1	-2	30	-18	.	-5	1
COc1ccc(/C=N/NC(=O)CN(CCc2ccccc2)S(=O)(=O)c2ccc(NC(C)=O)cc2)cc1OC	6	0	-1	.	-17	17*	29*	0
C[C@@H]1CN([C@@H](C)CO)C(=O)c2cc(NC(=O)c3ccccc3)ccc2O[C@@H](C)CCCCO[C@@H]1CN(C)S(=O)(=O)c1cn(C)cn1	.	.	.	18[16.7 µM]	.	.	.	.
CC(C)Nc1nc(Cl)nc(N(C#N)CN2C(=O)c3ccccc3C2=O)n1	3	2	4	-298	12	16*	1	1
OCCNCCOc1ccccc1F	-1	2	7	.	-2	13*	0	0
COc1ccc(CNC(=O)Cc2nn(C)c(=O)c3ccccc23)cc1	-1	3	-4	.	102*	34*	29*	0
CC(C)C[C@@H]1NC(=O)[C@H](C(C)C)NC(=O)c2cc([N+](=O)[O-])cc(I)c2NCC[C@@H](C(N)=O)NC1=O	.	.	0	.	.	.	.	.
CC1(C)CC2(CC(c3ccccc3)Oc3cc(O)ccc32)NC(=S)N1 (stereo not given)	-4	6	2	-22	-9	-1	.	.
COc1ccc([C@@H]2[C@@H]3C(=O)N(C(C)(C)C)C(=O)[C@@H]3[C@]3(Cc4ccccc4)C(=O)N(c4ccc(Br)cc4)C(=O)N23)cc1	-5	-2	2	.	-22	.	.	.
CN1CCN(C(=O)C[C@H]2CC[C@H]3[C@@H](COc4ccc(NC(=O)C5CC5)cc4C(=O)N3C)O2)CC1	.	.	.	-12[16.7 µM]	.	.	.	.
Cc1ccccc1C(=O)NNC(=O)C(=O)N1CCCCC1	3	-2	2	12	-4	2	.	.
CCCOc1ccc(Cn2c(=O)oc3ccc(C)cc32)cc1OC	0	0	2	7	-2	14*	0	0
CN(C)c1ccc(/C=C/c2ccncc2)cc1	4	4	.	-136	-122	-2	.	.
Cc1nnc(SCc2nc3scc(-c4ccccc4)c3c(=O)[nH]2)s1	0	-2	-4	6	-8	14*	5	1
Cc1ccc(C2C3=C(CC(C)(C)CC3=O)NC3=C2C(=O)c2ccccc23)cc1 (stereo not given)	-2	-1	-4	-11	-17	22*	19*	0
O=C(CCCN1C(=O)/C(=C/c2cccs2)SC1=S)Nc1ccccn1	-1	1	5	6	-4	6	.	.
N#C/C(=N\Nc1cc(Cl)cc(Cl)c1)c1nnc2n1CCCCC2	5	-1	0	9	-3	15*	0	1.7*
SMILES	GAA850 FXN act	V-ATPase pHluor	NR2E3 ag-1	Env fusion inh	NR2E3 ag-2	GalR3 antag	GalR3 antag conf	CNG parental
COc1ccc(C2=NN(c3nc(C(=O)O)cs3)C(O)(C(F)(F)F)C2)c(OC)c1 (stereo not given)	1	-2	-2	-4	-20	66*	74*	0
COc1cccc2[nH]c3c(N4CCC(C)CC4)ncnc3c12	1	-3	5	.	-11	86*	96*	1
COc1ccc(CCN=C(N)C(C)c2ccccc2)cc1OC (stereo not given)	0	0	0	23	-8	-3	.	.
O=C1/C(=C/c2cccc([N+](=O)[O-])c2)CCc2ccccc21	6	4	1	-15	-7	16*	8	0
COc1ccccc1C(=O)Nc1ccc(S(=O)(=O)N2CCOCC2)cc1	-1	0	-5	.	11	-3	.	.
C[C@H]1CN([C@@H](C)CO)S(=O)(=O)c2ccc(-c3cccnc3)cc2O[C@@H]1CN(C)Cc1cncnc1	.	.	.	3[16.7 µM]	.	.	.	.
C[C@@H]1CCCCO[C@H](CN(C)Cc2ccc(C(F)(F)F)cc2)[C@@H](C)CN([C@@H](C)CO)C(=O)c2cc(NC(=O)Nc3ccc4c(c3)OCO4)ccc2O1	.	.	.	22[16.7 µM]	.	.	.	.
CCCNC(=O)Nc1ccc2c(c1)C(=O)N(C)[C@H]1CC[C@H](CC(=O)NC)O[C@H]1CO2	.	.	.	0[16.7 µM]	.	.	.	.
CC(C)C1COS(=O)(=O)NC1CC(=O)SC(C)(C)C (stereo not given)	-2	5	2	-5	20	-4	.	.
CC(=O)Nc1ccc(NC(=O)c2csc([C@@H]3C[C@H](O)[C@@H](CO)O3)n2)cc1	2	.	.	8	0	-6	.	.
O=C(Nc1ccc2c(c1)OCO2)N[C@H]1CC[C@H](CCNC(=O)C2CCCCC2)O[C@@H]1CO	.	.	.	-11[16.7 µM]	.	.	.	.
CCOC(=O)C1=C(C)NC2=C(C(=O)CC(C)(C)C2)C1c1ccc(O)c(OCC)c1 (stereo not given)	-1	-2	2	-12	2	22*	29*	0
Cc1ccc(Nc2ccc(C(=O)O)cc2N)cc1	.	.	-5	-170	.	15*	3	-1
O=C(Nc1cccc(S(=O)(=O)N2CCCC2)c1)c1ccco1	2	-2	.	.	10	-1	.	.
CCN(CC)S(=O)(=O)c1cccc(S(=O)(=O)N2CCCCC2)c1	3	-3	0	.	-41	-7	.	.
